# Compound activity (PubChem BioAssay)
# Ins promoter up: MIN6 insulin promoter up-regulation. MIN6 insulin promoter-GFP reporter, high-content imaging; active compounds read high. z-score at 5 µM. 190,000 compounds, 0.3% hits;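 active = z-score above 3 at 5 µM with at least 500 cells counted in the well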
# GRK2 inh: human GRK2 inhibition via aptamer displacement. inhibition of aptamer binding, % at 10 µM. 330,000 compounds, 0.59% hits. AID 488847. bead flow cytometry, FAM-aptamer displacement from GRK2;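 active = inhibition of aptamer binding above 40%, roughly 3 SD of noise, on plates passing a quality check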;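 note: median bead fluorescence of bound FAM aptamer so fluorescent compounds give negative values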
# Tn7 DDE FP: inhibitors of Tn7 peptide binding to human fibrin DD(E). P02675. FP displacement of FITC-Tn7 peptide from fibrin DD(E); 0% = median of compound wells per plate. inhibition, % at 8.3 µM. 370,000 compounds, 0.13% hits;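 active = inhibition above the mean of compounds falling within the control limits plus 3 SD of them, cut at about 14% in these data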;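 note: 0% = plate median of compound wells and 100% = 10 µM Aha-Tn7 peptide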
#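 Also added: labelled Tn7 tracer, 0.1 µM; Assay system: human fibrin DD(E) protein; Amount: 2 µM fibrin DD(E); Schedule: 10 min compound pre-incubation, 3 h probe incubation at room temperature; Repeats: one replicate per compound; Read-out basis: percent inhibition; Measured by: fluorescence polarization of the labelled Tn7 tracer.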
# ABCG2 inh: human ABCG2 inhibition, ABCB1 as counter-screen. Q9UNQ0. IgMXP3 cells, JC-1 efflux, flow cytometry. inhibition, % at 6.6 µM. 190,000 compounds, 0.1% hits;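 active = inhibition above 80%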;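 note: 0% = DMSO and 100% = nicardipine control wells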
# Target sequence (Q9UNQ0 whole entry, looked up): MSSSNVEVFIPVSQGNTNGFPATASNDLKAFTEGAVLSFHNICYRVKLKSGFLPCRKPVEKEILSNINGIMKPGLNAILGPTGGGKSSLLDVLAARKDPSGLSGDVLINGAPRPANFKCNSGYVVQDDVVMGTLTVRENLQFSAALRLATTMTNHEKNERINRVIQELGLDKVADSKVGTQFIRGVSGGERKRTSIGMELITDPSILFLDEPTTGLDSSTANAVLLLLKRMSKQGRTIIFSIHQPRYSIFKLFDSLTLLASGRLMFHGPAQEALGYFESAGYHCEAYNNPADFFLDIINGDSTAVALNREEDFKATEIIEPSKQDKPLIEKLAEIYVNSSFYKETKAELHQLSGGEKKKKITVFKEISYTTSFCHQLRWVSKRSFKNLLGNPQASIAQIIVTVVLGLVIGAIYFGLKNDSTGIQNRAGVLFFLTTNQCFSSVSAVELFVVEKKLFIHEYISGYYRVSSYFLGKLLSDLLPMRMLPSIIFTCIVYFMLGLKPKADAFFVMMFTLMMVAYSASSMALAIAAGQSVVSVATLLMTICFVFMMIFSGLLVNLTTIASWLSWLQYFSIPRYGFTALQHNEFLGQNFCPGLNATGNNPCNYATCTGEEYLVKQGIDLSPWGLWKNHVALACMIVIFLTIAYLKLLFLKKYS
#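 Read-out basis: Efflux inhibition in percent versus controls | Test system: ABCG2 IgMXP3 and barcoded ABCB1 CCRF-Adr cell mix | Quantity: 3 million cells/mL in well | Schedule: 10 min at 25 °C | Control set: Nicardipine as high control, DMSO as low control | Reagent: JC-1 as fluorescent efflux pump substrate | Signal: Flow cytometry of retained JC-1 fluorescence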
# ABCB1 block: human ABCB1 inhibition, ABCG2 as counter-screen. P08183. CCRF-Adr cells, JC-1 efflux, flow cytometry. inhibition, % at 6.6 µM. 190,000 compounds, 0.067% hits; in the data active = inhibition above about 40%;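 note: 0% = vehicle and 100% = reference inhibitor; higher value means more JC-1 retained so stronger ABCB1 efflux block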
# DDE Tn6 FP inh: disrupts Tn6 cyclic peptide binding to fibrin D-Dimer-E complex. inhibition, % at 8.3 µM. P02675. AID 720509. 370,000 compounds, 0.21% hits. Fibrin DD(E) TRITC-Tn6 fluorescence polarization displacement;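 active = inhibition above a per-campaign cutoff: mean of compounds within control limits plus 3 SD, cut at about 15% in these data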;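 note: 0% = median of all compound wells on the plate and 100% = blocking peptide control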
# GRK2 inh confirm: human GRK2 inhibition confirmation, cherry pick 1; 2,000 compounds, 4% hits; shares compounds with GRK2 inh; bead-bound GRK2, FAM-aptamer displacement, flow cytometry; aptamer displacement, % at 10 µM;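 active = aptamer displacement above 40%, near three times the noise of non-fluorescent compounds, on plates passing quality checks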;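 note: negative values mostly reflect intrinsic compound fluorescence rather than true enhancement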
# Aptamer quench: fluorescent aptamer quenching in GRK2 counter-screen dose response; shares compounds with GRK2 inh; fluorescence change (kMESF span), kMESF (test concentration not listed); 110 tested, under 10 active; AID 504521; Fluorescent RNA aptamer beads, flow cytometry; active compounds read high;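 active = compounds whose bead fluorescence drops by more than 37 kMESF across the dose range, marking them as dye quenchers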
# FAM quench CP1: counter-screen for GRK2 aptamer inhibitors: fluorescent aptamer quenchers; shares compounds with GRK2 inh; AID 504580; Carboxyfluorescein RNA aptamer on beads, flow cytometry quenching; active compounds read low; fluorescence response (% of DMSO), % at 10 µM; 2,000 tested, under 10 active;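 active = compounds that quench the bead-bound fluorescent RNA probe, cutting fluorescence to under half of the solvent control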;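 note: counterscreen run without GRK2 so only probe quenching by compound is measured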
# GRK2 CP2: confirmation of human GRK2 inhibitors binding RNA aptamer site; AID 504782; 360 tested, under 10 active; shares compounds with GRK2 inh; inhibition of aptamer binding, % at 10 µM; bead-bound GRK2, FAM-aptamer displacement, flow cytometry;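 active = inhibition of aptamer binding above 40%, about triple the noise seen with nonglowing compounds, on plates passing quality control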;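 note: negative values mostly come from compounds that fluoresce themselves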
# Aptamer quench3: counter-screen for GRK2 aptamer inhibitors: fluorescent aptamer quenchers | shares compounds with GRK2 inh | Streptavidin beads, FAM-RNA aptamer fluorescence quenching, flow cytometry | change in fluorescence (kMESF span), kMESF (no concentration beside the values) | 25 tested, under 10 active | AID 504819;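 active = compounds quenching the bead-bound labeled aptamer, with fluorescence dropping by more than 37 kMESF over the dose range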
# FAM quench SP: counter-screen for GRK2 binding hits: quenchers of fluorescent RNA aptamer | shares compounds with GRK2 inh | AID 588494 | 360 tested, under 10 active | fluorescence response vs DMSO, % at 10 µM | carboxyfluorescein RNA aptamer beads, flow cytometry quenching; active compounds read low;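 active = response vs DMSO under 50%, meaning signal dropped by over half, treated as fluorescence quencher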;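 note: labelled aptamer on streptavidin beads without GRK2 as a quench counter-screen; 100% = bead fluorescence of DMSO wells and lower means quenching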
# Numbers without * were called inactive; ? = inconclusive; / = no result given. Only some compounds are listed: those with a hit (about 0.99% of all), similar ones and a draw of the others.
SMILES,Ins promoter up,GRK2 inh,Tn7 DDE FP,ABCG2 inh,ABCB1 block,DDE Tn6 FP inh,GRK2 inh confirm,FAM quench CP1,others
CCC(CO)Nc1cccc2c1S(=O)(=O)N(Cc1cn(Cc3cccc(C(F)(F)F)c3)nn1)Cc1ccccc1O2 (centres undefined),/,/,4.8,/,/,-4.5,/,/,
COC(=O)[C@]12C[C@H](CC(=O)N3CCOCC3)C(=O)N(Cc3cccc4ccccc34)C1=C[C@H](C(C)C)O[C@@H]2C1CC1,/,/,2.9,/,/,-5.0,/,/,
CCCC(=O)Nc1ccc2oc(-c3cncc(Br)c3)nc2c1,-2.45,0.0,-0.6,0.4,-0.2,3.8,/,/,
Cn1c(SCc2cccc([N+](=O)[O-])c2)nc2ccccc2c1=O,/,47.0*,-4.4,/,/,11.1,-0.9,99.9,
C/C=C(\C)C(=O)Nc1cccc(C2=NOC3(C2)C[C@@H](C(N)=O)N(C(=O)/C(C)=C/C)C3)c1 (some centres undefined),-0.28,1.0,-5.0,/,/,5.7,/,/,
O=S(=O)(NCCCc1ccccc1)c1ccccc1,-1.11,0.0,-9.5,2.4,0.9,4.4,/,/,
Cc1cc(N2CCN(C(=O)Oc3ccc(-c4ccccc4)cc3)CC2)c2ccccc2n1,/,/,2.2,/,/,-8.8,/,/,
O=C(COC(=O)/C=C/c1ccco1)Nc1cc(S(=O)(=O)N2CCOCC2)ccc1Cl,/,59.0*,0.6,/,/,2.9,7.9,100.7,
C=CCNC(=S)NNC(=O)C(CCC(C)C)CC(C)O (centres undefined),0.2,0.0,-3.7,1.6,0.3,1.2,/,/,
Cc1cccc2cc(-c3ccccc3)c(-c3ccccc3)c[n+]12,?,44.0*,3.0,-2.7,-0.5,7.5,18.2,62.5,
CCN(CCCNC(=O)Cn1ncc2c(=O)oc3ccccc3c21)c1cccc(C)c1,0.02,74.0*,-4.8,1.3,1.0,1.1,1.3,96.3,
O=C(Nc1cccc(-c2ccc(N3CCOCC3)nn2)c1)c1ccccc1Cl,/,1.0,2.6,/,/,7.0,1.2,101.6,
CC(=O)N1CCCc2cc(S(=O)(=O)CCC(=O)N3CCN(c4cccc(C)c4)C(C)C3)ccc21 (centres undefined),-0.78,40.0,-0.8,-3.0,-1.5,-2.1,28.1,99.8,Aptamer quench=-2.2
N#CCSc1nc2sc3c(c2c(=O)n1C1CCCCC1)CCCC3,-0.5,2.0,3.6,10.6,0.2,-4.3,/,/,
COc1ccc(/C=N\Nc2ccccn2)c(OC)c1,/,0.0,-5.8,/,/,2.5,/,/,
Cc1ccc(C)c2c1cc(C)c1nnc(SCC(=O)N3CCCc4ccccc43)n12,-0.38,3.0,-5.2,5.1,1.7,1.8,/,/,
COC(=O)c1noc(C)c1-c1ccnn1C(=O)c1ccc(C)cc1,/,97.0*,-0.6,/,/,-2.8,-0.5,46.0*,
CC1=CN2C(=N)/C(=C/c3ccco3)C(=O)N=C2S1,0.18,7.0,0.6,6.6,0.2,5.4,/,/,
C[C@]12c3[nH]c4ccccc4c3CCN1C(=O)C(CC(=O)NCCc1ccccn1)C[C@@H]2C(=O)N1CCCCC1 (some centres undefined),/,4.0,9.3,/,/,6.3,/,/,
COc1ccc(C2Nc3cccc4cccc(c34)N2)cc1Br,/,68.0*,-0.6,/,/,-0.5,-7.3,99.8,
COC(=O)[C@H](CC(C)C)N(CCCc1cn(CC2CCCCC2)nn1)S(=O)(=O)c1ccccc1Br,/,/,-2.1,/,/,-3.8,/,/,
Cc1cccc(Cn2cc(COC(=O)N3CCCC3)nn2)c1,/,/,3.3,/,/,-0.7,/,/,
COc1ccc(-c2nc(C#N)c(NCCN(C)C)o2)cc1,/,49.0*,-0.5,3.3,0.1,3.9,-3.6,102.3,
COc1ccc(-c2cc(C#N)nc(Cl)n2)cc1,0.59,1.0,3.2,/,/,-4.9,/,/,
O=c1c2c([N+](=O)[O-])cc([N+](=O)[O-])cc2nc2ccccn12,/,69.0*,6.1,/,/,-1.8,-0.8,97.6,
SMILES,Ins promoter up,GRK2 inh,Tn7 DDE FP,ABCG2 inh,ABCB1 block,DDE Tn6 FP inh,GRK2 inh confirm,FAM quench CP1,others
CCc1ccccc1NC(=O)CCS(=O)(=O)c1ccc(OC)cc1,/,53.0*,3.0,/,/,-3.6,27.3,98.8,Aptamer quench=2.8;Aptamer quench3=0.3
CCCCCCCCN1CN2Cc3cc(OC)ccc3C2CS1(=O)=O (centres undefined),/,/,0.2,/,/,-3.2,/,/,
CCOCCCn1c(=N)c(C(=O)NCc2ccc3c(c2)OCO3)cc2c(=O)n3ccccc3nc21,-0.85,/,-1.6,1.3,0.2,3.3,/,/,
OC(c1cccc(OCc2ccccc2)c1)c1nnc(-c2ccccc2)o1 (centres undefined),0.53,0.0,2.9,12.8,0.9,-6.4,-1.1,94.8,
Cc1ccc(CNC(=O)CN2C(=O)NC(C)(c3cccc(Br)c3)C2=O)cc1 (centres undefined),/,56.0*,-3.5,/,/,1.7,1.3,97.0,
CCOc1ccc(-c2nc(CSCC(=O)NC3CCC3)c(C)o2)cc1,/,/,0.1,/,/,5.5,/,/,
Nc1[nH]c(C(=O)c2ccccc2)c(-c2cccc3ccccc23)c1C(=O)c1ccc(Br)cc1,/,/,-0.1,/,/,5.1,/,/,
CCC(=O)N1N=C(c2cccs2)CC1c1ccc(OC)cc1 (centres undefined),/,2.0,3.6,/,/,0.0,/,/,
Cc1ccc(S(=O)(=O)N2c3ccccc3C[C@H]2CC=C(c2ccccc2)c2ccccc2)cc1,/,/,-6.4,/,/,-0.9,/,/,
COC(=O)[C@]12C[C@H](CC(=O)NCc3ccc(C)o3)C(=O)N(CCc3ccc(OC)c(OC)c3)C1=C[C@H](COCc1ccccc1)O[C@@H]2C,/,/,-8.9,/,/,0.9,/,/,
COc1ccc(Nc2oc(-c3ccccc3)nc2C#N)cc1,0.04,52.0*,-2.5,7.1,0.2,0.4,0.1,101.5,
CC(=O)Nc1ccccc1-c1ccc(C)o1,0.66,4.0,-2.8,3.0,0.4,5.6,/,/,
